# ChEMBL document CHEMBL1240400, “Comparative in vitro activities of nemonoxacin (TG-873870), a novel nonfluorinated quinolone, and other quinolones against clinical isolates” (2010)
# Assays:
# Format in all cases: functional
# Enterococcus faecalis [1] = assay: Antibacterial activity against Enterococcus faecalis by broth dilution method
# Staphylococcus aureus [2] = assay: Antibacterial activity against methicillin susceptible Staphylococcus aureus by broth dilution method
# Citrobacter freundii = assay: Antibacterial activity against Citrobacter freundii by broth dilution method
# Summary of the method: (§1)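 Broth microdilution per CLSI in panels spanning a dilution range of each agent. Cation-adjusted Mueller-Hinton broth, final inoculum 5 × 10^5 CFU/ml from a 0.5 McFarland suspension. Incubated overnight at 35°C in ambient air, with quality control strains in each run. MIC reported; values at or below the lowest concentration tested are given as that concentration.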
# Enterococcus faecium [3] = assay: Antibacterial activity against vancomycin resistant Enterococcus faecium by broth dilution method
# Summary of the method: (§2)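 Clinical isolates tested by CLSI broth microdilution in panels holding serial twofold drug dilutions in cation-adjusted Mueller-Hinton broth. Final inoculum 5 × 10^5 CFU/ml was made from a 0.5 McFarland suspension. Plates were incubated overnight at 35°C in ambient air, and the MIC was read as the lowest concentration inhibiting growth. Quality control strains were included in each run.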
# Enterobacter cloacae = assay: Antibacterial activity against Enterobacter cloacae by broth dilution method
# Enterococcus faecium [4] = assay: Antibacterial activity against Enterococcus faecium by broth dilution method; summary of the method: as §2
# Neisseria gonorrhoeae [5] = assay: Antibacterial activity against moxifloxacin resistant Neisseria gonorrhoeae isolates by broth dilution method
# Summary of the method: (§3)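 Neisseria gonorrhoeae clinical isolates tested by CLSI broth microdilution in Mueller-Hinton broth with 3% lysed horse blood, inoculated from a 0.5 McFarland suspension. Plates were incubated overnight at 35°C in 5% CO2, and the MIC was read as the lowest inhibitory concentration. Quality control strains were included in each run.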
# Pseudomonas aeruginosa = assay: Antibacterial activity against Pseudomonas aeruginosa by broth dilution method
# Haemophilus influenzae = assay: Antibacterial activity against Haemophilus influenzae by broth dilution method
# Summary of the method: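 Broth microdilution per CLSI using Haemophilus Test Medium broth, seeded from a 0.5 McFarland suspension. Incubated overnight at 35°C in ambient air, with quality control strains in each run. MIC read against a tested dilution range; values at the low limit are given as the lowest concentration.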
# Escherichia coli [6] = assay: Antibacterial activity against ciprofloxacin susceptible Escherichia coli by broth dilution method; summary of the method: as §1
# Acinetobacter baumannii = assay: Antibacterial activity against Acinetobacter baumannii by broth dilution method; summary of the method: as §1
# Streptococcus viridans = assay: Antibacterial activity against Streptococcus viridans by broth dilution method
# Summary of the method: (§4)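 Streptococci were tested by CLSI broth microdilution in Mueller-Hinton broth with 3% lysed horse blood, seeded from a 0.5 McFarland suspension. Incubated overnight at 35°C in ambient air, with quality control strains in each run. MIC taken over a per-agent dilution range.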
# Neisseria gonorrhoeae [7] = assay: Antibacterial activity against ciprofloxacin resistant Neisseria gonorrhoeae isolates by broth dilution method; summary of the method: as §3
# [8] = system: Staphylococcus epidermidis; assay: Antibacterial activity against methicillin resistant coagulase negative Staphylococcus epidermidis by broth dilution method
# Proteus mirabilis = assay: Antibacterial activity against Proteus mirabilis by broth dilution method
# Staphylococcus = assay: Antibacterial activity against methicillin resistant coagulase negative Staphylococcus by broth dilution method
# Streptococcus pneumoniae [9] = assay: Antibacterial activity against Levofloxacin resistant Streptococcus pneumoniae by broth dilution method
# Summary of the method: (§5)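 Streptococcus pneumoniae clinical isolates tested by CLSI broth microdilution. A 0.5 McFarland suspension was diluted into Mueller-Hinton broth with 3% lysed horse blood, then tested against serial drug dilutions. Plates were incubated overnight at 35°C in ambient air, and the MIC was read as the lowest inhibitory concentration. Quality control strains were included in each run.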
# Streptococcus pneumoniae [10] = assay: Antibacterial activity against Levofloxacin susceptible Streptococcus pneumoniae by broth dilution method; summary of the method: as §5
# Staphylococcus aureus [11] = assay: Antibacterial activity against ciprofloxacin susceptible and methicillin resistant Staphylococcus aureus by broth dilution method; summary of the method: as §2
# Neisseria gonorrhoeae [12] = assay: Antibacterial activity against levofloxacin resistant Neisseria gonorrhoeae isolates by broth dilution method; summary of the method: as §3
# Streptococcus pyogenes = assay: Antibacterial activity against Streptococcus pyogenes by broth dilution method; summary of the method: as §4
# Streptococcus agalactiae = assay: Antibacterial activity against Streptococcus agalactiae by broth dilution method; summary of the method: as §4
# Escherichia coli [13] = assay: Antibacterial activity against ciprofloxacin resistant Escherichia coli by broth dilution method; summary of the method: as §2
# Klebsiella pneumoniae = assay: Antibacterial activity against Klebsiella pneumoniae by broth dilution method; summary of the method: as §1
# Staphylococcus aureus [14] = assay: Antibacterial activity against ciprofloxacin and methicillin resistant Staphylococcus aureus by broth dilution method; summary of the method: as §2
# Enterococcus faecalis [15] = assay: Antibacterial activity against vancomycin resistant Enterococcus faecalis by broth dilution method
smiles,measurement,setting,value
C[C@H]1COc2c(N3CCN(C)CC3)c(F)cc3c(=O)c(C(=O)O)cn1c23.C[C@H]1COc2c(N3CCN(C)CC3)c(F)cc3c(=O)c(C(=O)O)cn1c23.O [LEVOFLOXACIN],MIC50,Enterococcus faecalis [1],2 mg/L
same,MIC90,Enterococcus faecalis [1],> 16 mg/L
same,MIC50,Staphylococcus aureus [2],0.25 mg/L
same,MIC90,Staphylococcus aureus [2],1 mg/L
same,MIC50,Citrobacter freundii,0.12 mg/L
same,MIC90,Citrobacter freundii,2 mg/L
same,MIC,Enterococcus faecium [3],2 mg/L
same,MIC50,Enterobacter cloacae,2 mg/L
same,MIC90,Enterobacter cloacae,16 mg/L
same,MIC50,Enterococcus faecium [4],> 16 mg/L
same,MIC90,Enterococcus faecium [4],> 16 mg/L
same,MIC,Neisseria gonorrhoeae [5],0.5 mg/L
same,MIC50,Pseudomonas aeruginosa,8 mg/L
same,MIC90,Pseudomonas aeruginosa,> 16 mg/L
same,MIC50,Haemophilus influenzae,0.25 mg/L
same,MIC90,Haemophilus influenzae,8 mg/L
same,MIC50,Escherichia coli [6],0.5 mg/L
same,MIC90,Escherichia coli [6],1 mg/L
same,MIC50,Acinetobacter baumannii,2 mg/L
same,MIC90,Acinetobacter baumannii,16 mg/L
same,MIC50,Streptococcus viridans,1 mg/L
same,MIC90,Streptococcus viridans,2 mg/L
same,MIC,Neisseria gonorrhoeae [7],2 mg/L
same,MIC50,[8],0.5 mg/L
same,MIC90,[8],8 mg/L
same,MIC50,Proteus mirabilis,2 mg/L
same,MIC90,Proteus mirabilis,> 16 mg/L
same,MIC50,Staphylococcus,0.5 mg/L
same,MIC90,Staphylococcus,8 mg/L
same,MIC50,Streptococcus pneumoniae [9],16 mg/L
same,MIC90,Streptococcus pneumoniae [9],> 16 mg/L
same,MIC50,Streptococcus pneumoniae [10],1 mg/L
same,MIC90,Streptococcus pneumoniae [10],2 mg/L
same,MIC50,Staphylococcus aureus [11],0.25 mg/L
same,MIC90,Staphylococcus aureus [11],0.25 mg/L
same,MIC,Neisseria gonorrhoeae [12],1 mg/L
same,MIC50,Streptococcus pyogenes,1 mg/L
same,MIC90,Streptococcus pyogenes,2 mg/L
same,MIC50,Streptococcus agalactiae,1 mg/L
same,MIC90,Streptococcus agalactiae,2 mg/L
same,MIC50,Escherichia coli [13],> 16 mg/L
same,MIC90,Escherichia coli [13],> 16 mg/L
same,MIC50,Klebsiella pneumoniae,2 mg/L
same,MIC90,Klebsiella pneumoniae,> 16 mg/L
same,MIC50,Staphylococcus aureus [14],16 mg/L
same,MIC90,Staphylococcus aureus [14],16 mg/L
same,MIC50,Enterococcus faecalis [15],2 mg/L
COc1c(N2C[C@@H]3CCCN[C@@H]3C2)c(F)cc2c(=O)c(C(=O)O)cn(C3CC3)c12 [MOXIFLOXACIN],MIC50,Enterococcus faecalis [1],0.5 mg/L
same,MIC90,Enterococcus faecalis [1],> 8 mg/L
same,MIC50,Citrobacter freundii,0.5 mg/L
same,MIC90,Citrobacter freundii,8 mg/L
same,MIC,Enterococcus faecium [3],1 mg/L
same,MIC50,Enterococcus faecium [4],> 8 mg/L
same,MIC90,Enterococcus faecium [4],> 8 mg/L
same,MIC,Neisseria gonorrhoeae [5],0.5 mg/L
same,MIC50,Pseudomonas aeruginosa,> 8 mg/L
same,MIC90,Pseudomonas aeruginosa,> 8 mg/L
same,MIC50,Haemophilus influenzae,0.25 mg/L
same,MIC90,Haemophilus influenzae,> 8 mg/L
same,MIC50,Escherichia coli [6],0.5 mg/L
same,MIC90,Escherichia coli [6],1 mg/L
same,MIC50,Acinetobacter baumannii,1 mg/L
same,MIC90,Acinetobacter baumannii,> 8 mg/L
same,MIC50,Streptococcus viridans,0.12 mg/L
same,MIC90,Streptococcus viridans,0.25 mg/L
same,MIC,Neisseria gonorrhoeae [7],2 mg/L
same,MIC50,[8],0.12 mg/L
same,MIC90,[8],2 mg/L
same,MIC50,Proteus mirabilis,8 mg/L
same,MIC90,Proteus mirabilis,> 8 mg/L
same,MIC,Streptococcus pneumoniae [9],2 mg/L
same,MIC50,Streptococcus pneumoniae [9],2 mg/L
same,MIC90,Streptococcus pneumoniae [9],8 mg/L
same,MIC,Neisseria gonorrhoeae [12],1 mg/L
same,MIC50,Escherichia coli [13],> 8 mg/L
same,MIC90,Escherichia coli [13],> 8 mg/L
same,MIC50,Klebsiella pneumoniae,4 mg/L
same,MIC90,Klebsiella pneumoniae,> 8 mg/L
same,MIC50,Staphylococcus aureus [14],4 mg/L
same,MIC90,Staphylococcus aureus [14],4 mg/L
same,MIC50,Enterococcus faecalis [15],0.5 mg/L
COc1c(N2C[C@@H](C)C[C@H](N)C2)ccc2c(=O)c(C(=O)O)cn(C3CC3)c12.O=C(O)CC(O)C(=O)O [NEMONOXACIN MALIC ACID],MIC50,Enterococcus faecalis [1],0.25 mg/L
same,MIC90,Enterococcus faecalis [1],4 mg/L
same,MIC50,Staphylococcus aureus [2],0.03 mg/L
same,MIC90,Staphylococcus aureus [2],0.12 mg/L
same,MIC50,Citrobacter freundii,0.5 mg/L
same,MIC90,Citrobacter freundii,4 mg/L
same,MIC50,Enterococcus faecium [3],4 mg/L
same,MIC90,Enterococcus faecium [3],8 mg/L
same,MIC50,Enterobacter cloacae,4 mg/L
same,MIC90,Enterobacter cloacae,> 16 mg/L
same,MIC50,Enterococcus faecium [4],4 mg/L
same,MIC90,Enterococcus faecium [4],8 mg/L
same,MIC,Neisseria gonorrhoeae [5],0.25 mg/L
same,MIC50,Pseudomonas aeruginosa,16 mg/L
same,MIC90,Pseudomonas aeruginosa,> 16 mg/L
same,MIC50,Haemophilus influenzae,0.12 mg/L
same,MIC90,Haemophilus influenzae,4 mg/L
same,MIC50,Escherichia coli [6],1 mg/L
same,MIC90,Escherichia coli [6],2 mg/L
same,MIC50,Acinetobacter baumannii,4 mg/L
same,MIC90,Acinetobacter baumannii,> 16 mg/L
same,MIC50,Streptococcus viridans,0.12 mg/L
same,MIC90,Streptococcus viridans,0.25 mg/L
same,MIC,Neisseria gonorrhoeae [7],0.25 mg/L
same,MIC50,[8],0.12 mg/L
same,MIC90,[8],0.5 mg/L
same,MIC50,Proteus mirabilis,8 mg/L
same,MIC90,Proteus mirabilis,> 16 mg/L
same,MIC50,Staphylococcus,0.12 mg/L
same,MIC90,Staphylococcus,0.5 mg/L
same,MIC50,Streptococcus pneumoniae [9],1 mg/L
same,MIC90,Streptococcus pneumoniae [9],2 mg/L
same,MIC50,Streptococcus pneumoniae [10],0.12 mg/L
same,MIC90,Streptococcus pneumoniae [10],0.12 mg/L
same,MIC50,Staphylococcus aureus [11],0.03 mg/L
same,MIC90,Staphylococcus aureus [11],0.06 mg/L
same,MIC,Neisseria gonorrhoeae [12],0.25 mg/L
same,MIC50,Streptococcus pyogenes,0.12 mg/L
same,MIC90,Streptococcus pyogenes,0.12 mg/L
same,MIC,Streptococcus agalactiae,0.12 mg/L
same,MIC50,Streptococcus agalactiae,0.12 mg/L
same,MIC90,Streptococcus agalactiae,0.25 mg/L
same,MIC50,Escherichia coli [13],> 16 mg/L
same,MIC90,Escherichia coli [13],> 16 mg/L
same,MIC50,Klebsiella pneumoniae,4 mg/L
same,MIC90,Klebsiella pneumoniae,> 16 mg/L
same,MIC50,Staphylococcus aureus [14],1 mg/L
same,MIC90,Staphylococcus aureus [14],1 mg/L
same,MIC50,Enterococcus faecalis [15],0.25 mg/L
same,MIC90,Enterococcus faecalis [15],4 mg/L
